Results reported in ChEMBL document CHEMBL1134289, “5-(Tryptophyl)amino-1,3-dioxoperhydropyrido[1,2-c]pyrimidine-based potent and selective CCK(1) receptor antagonists: structure-activity relationship studies on the central 1,3-dioxoperhydropyrido[1,2-c]pyrimidine scaffold” (J Med Chem, 2001).

Assays:
[1] = species on record: Rattus norvegicus; assay: Inhibition of amylase release stimulated by CCK-8 (0.1 nM) in dispersed rat pancreatic acini; assay type: functional
How it was run: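 Acini prepared by collagenase digestion (two 6-min incubations, 37 °C) in HEPES buffer pH 7.4, then suspended in buffer with theophylline, SBTI and BSA. Incubated 30 min at 37 °C under O2 with shaking, CCK-8 0.1 nM plus increasing compound levels. Released amylase taken as percent of acinar content; inhibition computed relative to vehicle and CCK-8 alone. Three to six experiments, in duplicate.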

[2] = target: T1, Gastrin/cholecystokinin type B receptor (Rattus norvegicus, UniProt P30553); assay: Inhibition of [3H]pCCK-8 binding to cholecystokinin type B receptor of rat cerebral cortex; assay type: tissue-based
T1 sequence (P30553 whole entry): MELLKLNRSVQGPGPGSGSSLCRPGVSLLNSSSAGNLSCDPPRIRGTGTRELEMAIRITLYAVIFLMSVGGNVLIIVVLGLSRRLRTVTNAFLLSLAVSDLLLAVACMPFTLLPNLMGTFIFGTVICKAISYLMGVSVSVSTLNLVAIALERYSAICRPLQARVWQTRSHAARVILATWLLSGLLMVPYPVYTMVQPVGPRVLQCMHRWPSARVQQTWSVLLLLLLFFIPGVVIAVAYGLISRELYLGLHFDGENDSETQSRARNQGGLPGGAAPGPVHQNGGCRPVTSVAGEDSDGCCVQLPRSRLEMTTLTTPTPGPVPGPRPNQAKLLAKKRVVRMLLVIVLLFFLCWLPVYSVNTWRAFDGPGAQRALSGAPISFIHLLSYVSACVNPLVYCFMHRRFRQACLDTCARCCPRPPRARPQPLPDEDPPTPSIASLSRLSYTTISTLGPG

[3] = target: T2, Cholecystokinin receptor type A (Rattus norvegicus, UniProt P30551); assay: Inhibition of [3H]pCCK-8 binding to cholecystokinin type A receptor of rat pancreas
T2 sequence (P30551 whole entry): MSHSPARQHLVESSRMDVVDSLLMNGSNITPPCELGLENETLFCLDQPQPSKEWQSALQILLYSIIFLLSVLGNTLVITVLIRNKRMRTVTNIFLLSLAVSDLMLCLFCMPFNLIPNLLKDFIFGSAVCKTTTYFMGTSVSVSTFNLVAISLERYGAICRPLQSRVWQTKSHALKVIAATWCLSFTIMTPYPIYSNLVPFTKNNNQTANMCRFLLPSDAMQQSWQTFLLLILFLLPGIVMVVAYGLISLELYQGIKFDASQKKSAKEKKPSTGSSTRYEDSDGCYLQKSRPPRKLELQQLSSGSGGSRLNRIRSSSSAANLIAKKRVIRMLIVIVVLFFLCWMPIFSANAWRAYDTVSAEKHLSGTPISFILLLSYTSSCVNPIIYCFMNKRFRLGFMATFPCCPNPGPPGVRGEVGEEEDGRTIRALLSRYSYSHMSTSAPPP
How it was run: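 Rat pancreas homogenized in Pipes-HCl pH 6.5 with 30 mM MgCl2, centrifuged twice at 50000g, 4 °C. Membranes (0.2 mg protein/tube) incubated with 0.5 nM [3H]pCCK-8 plus bacitracin and SBTI (0.2 mg/mL each), 120 min, 25 °C. Seven test concentrations in triplicate; mean of at least three experiments.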

[4] = target: T1, Gastrin/cholecystokinin type B receptor; assay: Inhibition of [3H]pCCK-8 specific binding to cholecystokinin type B receptor in rat cerebral cortex; assay type: tissue-based
How it was run: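 Rat cerebral cortex homogenized in 50 mM Tris-HCl pH 7.4 with 5 mM MgCl2, centrifuged twice at 100000g, 4 °C. Membranes (0.45 mg protein/tube) incubated with 1 nM [3H]pCCK-8 and bacitracin 0.2 mg/mL, 60 min, 25 °C. Nonspecific binding defined by 1 µM CCK-8. Seven test concentrations in triplicate; at least three experiments.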

Row | Compound | IC50 [2] [nM] | IC50 [3] [nM] | IC50 [4] [nM] | IC50 [1] [nM]
1 | CC(C)(C)OC(=O)N[C@@H](Cc1c[nH]c2ccccc12)C(=O)N[C@H]1CCCN2C(=O)N(Cc3ccccc3)C(=O)C[C@H]12 |  |  |  | 77
2 | CC(C)(C)OC(=O)N[C@@H](Cc1c[nH]c2ccccc12)C(=O)N[C@@H]1CCCN2CN(Cc3ccccc3)CC[C@@H]12 | > 10000 | > 1000 |  | 
3 | CC(C)(C)OC(=O)N[C@@H](Cc1c[nH]c2ccccc12)C(=O)N[C@H]1CCCN2C(=S)N(Cc3ccccc3)C(=S)C[C@H]12 | > 10000 | 900 |  | 
4 | CC(C)(C)OC(=O)N[C@@H](Cc1c[nH]c2ccccc12)C(=O)N[C@@H]1CCCN2CN(Cc3ccccc3)C(=O)C[C@@H]12 | > 10000 | > 1000 |  | 
5 | CO[C@@H]1C[C@H]2[C@H](NC(=O)[C@H](Cc3c[nH]c4ccccc34)NC(=O)OC(C)(C)C)CCCN2C(=O)N1Cc1ccccc1 | > 10000 | 370 |  | 
6 | CC(C)(C)OC(=O)N[C@@H](Cc1c[nH]c2ccccc12)C(=O)N[C@@H]1CCCN2C(=S)N(Cc3ccccc3)C(=O)C[C@@H]12 | > 10000 | 0.09 |  | 33
7 | CC(C)(C)OC(=O)N[C@@H](Cc1c[nH]c2ccccc12)C(=O)N[C@@H]1CCCN2C(=O)N(Cc3ccccc3)C(=O)C[C@@H]12 [IQM-95333] |  |  | > 10000 | 0.64

More lines, main results first:

Row | IC50 [2] [nM] | IC50 [3] [nM] | IC50 [4] [nM] | Compound | IC50 [1] [nM]
8 | > 10000 |  |  | CC(C)(C)OC(=O)N[C@@H](Cc1c[nH]c2ccccc12)C(=O)N[C@H]1CCCN2C(=O)N(Cc3ccccc3)C(=S)C[C@H]12 | 23
9 | > 10000 | > 1000 |  | CC(C)(C)OC(=O)N[C@@H](Cc1c[nH]c2ccccc12)C(=O)N[C@H]1CCCN2CN(Cc3ccccc3)C(=O)C[C@H]12 | 
10 | > 10000 | 1.34 |  | CC(C)(C)OC(=O)N[C@@H](Cc1c[nH]c2ccccc12)C(=O)N[C@@H]1CCCN2C(=S)N(Cc3ccccc3)C(=S)C[C@@H]12 | 62
11 | > 10000 | 2.83 |  | CC(C)(C)OC(=O)N[C@@H](Cc1c[nH]c2ccccc12)C(=O)N[C@@H]1CCCN2C(=O)N(Cc3ccccc3)C(=S)C[C@@H]12 | 4.3
12 | > 10000 | > 1000 |  | CC(C)(C)OC(=O)N[C@@H](Cc1c[nH]c2ccccc12)C(=O)N[C@@H]1CCCN2C(=O)N(Cc3ccccc3)CC[C@@H]12 | 
13 | > 10000 | 825 |  | CC(C)(C)OC(=O)N[C@@H](Cc1c[nH]c2ccccc12)C(=O)N[C@H]1CCCN2C(=S)N(Cc3ccccc3)C(=O)C[C@H]12 | 
